Data: the EternaBench riboswitch data

Test system: MS2 coat protein
Experiment: apparent Kd, MS2 coat protein; higher = weaker binding; RNA-MaP array; tryptophan 2.4 mM where present
In short: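 The apparent Kd is the median of filtered binding-curve fits, one per cluster, to green signal normalised to red-channel RNA signal and control-cluster median Fmax. The clusters were on Illumina sequencing chips, and stalled E. coli RNA polymerase had transcribed the designs on them. Titration used SNAP-549-labelled MS2 coat protein from 0.7 or 1.5 nM, doubling to 3 µM, without and then with constant ligand, in 100 mM Tris-HCl pH 7.5, 80 mM KCl, 4 mM MgCl2, BSA, DTT, yeast tRNA and Tween-20.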

[1] = designed as: OFF switch for tryptophan, no ligand
[2] = ligand present: tryptophan, designed as: OFF switch for tryptophan
[3] = designed as: ON switch for tryptophan, no ligand
[4] = ligand present: tryptophan, designed as: ON switch for tryptophan

Sequence | apparent Kd [1] [nM] | apparent Kd [2] [nM] | apparent Kd [3] [nM] | apparent Kd [4] [nM]
GCCGCUGCCGCGAUAUGUAUGGGUGUGUAACGAGGACCGGUACGGCCGCCACUCGCGAUCGCACAUGAGGAUCACCCAUGUGUCC | 53.7 | 78.5 |  | 
CUAUAAGUACCGGUCCUCAGAUCCUCAUGACGAGGACCGGUACGGCCGCCACUCGAAACAUGAGGAUCACCCAUGUAAUAACAUU | 19.8 | 20.2 |  | 
UAACAUGAGGAUCACCCAUGUAAACUAAGUCGAGGACCGGUACGGCCGCCACUCGAAAUUGAAGAAUUGGCGGAAAAUGUAUGUU | 13.9 | 18.9 |  | 
CUUCGCAUAGGAAAACUAUGUGAAGAAAAUCGAGGACCGGUACGGCCGCCACUCGUCCUCAACAUGAGGAUCACCCAUGUAAUAA | 18.3 | 40.1 |  | 
ACACAAUACAUGAGGAUCACCCAUGUAAAACGAGGACCGGUACGGCCGCCACUCGAAUACUGUAAUCCUCGGAAUAUUAAGUGAA | 41 | 35.3 |  | 
CAGGCUAGGACGGCCGCCACUGUGGCUACGGUACAUGAGGAUCACCCAUGUUUGUGGUUGAUCUACAGGACCGGGUCCUGACACG |  |  | 132 | 483
UAUAUAUACUCGGCCGCCACUGAGAGAGUCAUGUAAACAUGAGGAUCACCCAUGUAAUAUAUAUACAGGACCGGGAGUAUAUUAA | 15.7 | 13.8 |  | 
GACGCAUGAGUUGGAACAGCUCAUGGGUCGCGAGGACCGGUACGGCCGCCACUCGGCUGUACAUGAGGAUCACCCAUGUCAGGGU |  |  | 279 | 550
UAAUCCGGUCCUCGAUAACAUGGGUGAAUACGAGGACCGGUACGGCCGCCACUCGAUAACAUGAGGAUCACCCAUGUAAUAAUAA | 85.7 | 84.1 |  | 
CGCCACUCGAGUGAUCCUCACGAGUGGCUACGAGGACCGGUACGGCCGCCACUCGAAUUAACAUGAGGAUCACCCAUGUACUCCA |  |  | 93.6 | 19.1
AAAUAAACCUCGGCCGCCACUCGCCAUGAGGAUCACCCAUGUAACAUGAGGAUCACCCAUGUACAGAGGACCGGGAGGUCCUAGU |  |  | 73 | 100
GUUAUAUACUCGGCCGCCACUGAGAGAGUCAUGUAAACAUGAGGAUCACCCAUGUAAUAUAUAUACAGGACCGGGAGUAUAGUAA | 14.5 | 13 |  | 
GCAUCCUAGUCGGCCGCCACUGCAAUUGUAGUACUGCUACAUGAACAUGAGGAUCACCCAUGUAGCAGGACCGGGACUAGGAUGC |  |  | 55 | 16.1
AGCAACAAGUCGGCCGCCACUCUUUUUACAUGAGGAUCACCCAUGUUUAUAUCAUGGUCUUAAUAGAGGACCGGGACAGUUGCAU | 37.2 | 54.6 |  | 
UUUAUAUAGACGGCCGCCACUGGAAUUAAUACAUGAGGAUCACCCAUGUAUAGAGAAUAAUAAUACAGGACCGGGUCUUCAUGAU |  |  | 29.4 | 12
UGACAGAUAACCGCUGGUGCUCUCGAGUUGCGAGGACCGGUACGGCCGCCACUCGACAACAUGAGGAUCACCCAUGUUGCGGGUC | 102 | 49.8 |  | 
AACAACUAGUCGGCCGCCACUCAUAAUACAUGAGGAUCACCCAUGUAUACUUGGUUUUUAUAUUUGAGGACCGGGACAGUUGCAU | 11.6 | 10.5 |  | 
GGAGCUACGUCGGCCGCCACUAGCGGUUAUUACGUGUACAUGAGGAUCACCCAUGUAAUAUGGCUUAGGACCGGGACGUAGCUCC | 22.5 | 27.1 |  | 
UAACAUGAGGAUCACCCAUGUUUGAAGAAACGAGGACCGGUACGGCCGCCACUCGACGAGUGGAUGAAUAGUGGGCUUGUGUGCU |  |  | 13.7 | 15
UGGUACUAGGCGGCCGCCACUGGGUGAUACAUGAGGAUCACCCAUGUUUAAUGCCGAGAGGCAACUAGGACCGGGCCUAGUACAU |  |  | 150 | 689
CUAAUUAUAUCGGCCGCCACUUACUCAUGAGGUAACAACAUGAGGAUCACCCAUGUUUGAGGAUCAAGGACCGGGAUAUAAUUAG |  |  | 28.9 | 17
ACAUGAGGAUCACCCAUGUACAUCACCCGACGAGGACCGGUACGGCCGCCACUCGGGUAUAUAUAUACAUCGGGUGGUUUUGCAU |  |  | 17.6 | 17.3
UAUACAUGGUAUAAAUAUAUAUAUAAGAAACGAGGACCGGUACGGCCGCCACUCGUGCCGGAAACAUGAGGAUCACCCAUGUAUU | 37.6 | 22.8 |  | 
GGAAUAAUGGCGGCCGCCACUAACUCAUAUACAUCAUGUACAUGAGGAUCACCCAUGUAGGUGUAUAGGACCGGGCCAUAAUUCC | 22.4 | 38.1 |  | 
AUGCAGAACACGGCCGCCACUCAUUGUAGACAUGAGGAUCACCCAUGUAAUAGGGAUAUUUUAUUGAGGACCGGGUGUAAUGCAA |  |  | 51.1 | 28.9
AAUGUAUUCCACAUGAGGAUCACCCAUGUGCGAGGACCGGUACGGCCGCCACUCGGUGUUGGGAUCAGUUCUGAAUACAUUAAUG | 15.9 | 47.5 |  | 
